An excerpt weighted towards active compounds, which were near 3.1% of everything screened.
aDG glyco act: alpha-DG glycosylation activation; AID 624168; activation, % at 10 µM; Pro5-aDG cells, alpha-DG glycosylation AlphaScreen (IIH6); 0% Pro5, 100% B10-LARGE cell signal; 360,000 compounds, 0.22% hits;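 active means activation of at least 8% versus controls, or a plate z-score of at least 8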;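 further: Pro5 are CHO cells carrying HIG-tagged alpha-DG that lacks glycosylation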
ADAM10 inh: inhibits human ADAM10. O14672. recombinant ADAM10, EDANS/DABCYL FRET peptide cleavage, 3 h. inhibition, % at 7 µM. 370,000 compounds, 0.62% hits. AID 720582;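 active means inhibition above a per-campaign cutoff equal to the mean of compounds falling between control-based bounds plus 3 SD, cut at about 20% in these data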;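 further: 0% = DMSO wells while the 100% control is not disclosed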
Target sequence (O14672 214-748 limits assumed): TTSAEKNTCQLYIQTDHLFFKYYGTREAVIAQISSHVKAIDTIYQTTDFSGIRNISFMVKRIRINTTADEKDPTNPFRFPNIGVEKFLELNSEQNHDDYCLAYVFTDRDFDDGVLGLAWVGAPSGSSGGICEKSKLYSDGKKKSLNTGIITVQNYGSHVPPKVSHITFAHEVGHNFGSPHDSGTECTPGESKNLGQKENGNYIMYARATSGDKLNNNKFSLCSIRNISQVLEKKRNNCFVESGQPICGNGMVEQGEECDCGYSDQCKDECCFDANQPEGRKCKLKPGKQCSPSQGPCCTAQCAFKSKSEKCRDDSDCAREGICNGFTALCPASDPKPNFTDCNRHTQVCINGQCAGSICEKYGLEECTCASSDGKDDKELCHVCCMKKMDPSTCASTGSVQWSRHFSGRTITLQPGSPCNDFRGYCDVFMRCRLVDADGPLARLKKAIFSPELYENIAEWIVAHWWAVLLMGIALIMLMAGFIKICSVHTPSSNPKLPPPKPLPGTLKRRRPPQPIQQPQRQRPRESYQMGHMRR
MPTP inh: inhibitors of mitochondrial permeability transition pore. AID 602449. 360,000 compounds, 1.4% hits. isolated mouse mitochondria, Ca2+ swelling absorbance, 30 min. inhibition, % at 10 µM;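 active means inhibition of 50% or more, scaled per plate between neutral and stimulator controls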;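 further: 0% = DMSO wells given calcium and 100% = 1 mM EGTA wells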
Lipid droplet: modulators of hepatic lipid droplet formation; AML12 mouse hepatocytes, oleate lipid droplets, BODIPY imaging; inhibition, % at 6.5 µM; 240,000 compounds, 0.4% hits;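 active means lipid droplet intensity inhibited by at least 50%, with more than 500 cells counted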
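Assay system: AML12 hepatocytes (mouse); Probe or stimulus: oleic acid at 100 µM to induce lipid droplet formation; Dosing: compound at 6.5 µM only; Schedule: compound with oleate, overnight; Detection: fluorescence imaging, 20x objective, two fields per well; Measure: % inhibition of lipid droplet signal.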
ADAM17 inh: inhibitors of human ADAM17; P78536; recombinant ADAM17, EDANS/DABCYL FRET peptide cleavage; inhibition, % at 6.95 µM; 370,000 compounds, 0.83% hits; AID 720648;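 active means inhibition above the mean of compounds lying between control limits plus 3 SD, set per campaign, cut at about 8.5% in these data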;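 further: 0% = DMSO-only wells as the low control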
V-ATPase pHluor: regulators of yeast V-ATPase proton transport | response, % at 10 µM | S. cerevisiae, pHLuorin cytosolic pH fluorescence | 350,000 compounds, 0.37% hits; in the data active means response mostly above about 7.3%, no sharp cut-off; inactive means mostly below about 5.4%; further: actives read high
ADAM10 confirm: human ADAM10 inhibition, confirmation; ADAM10 QFRET peptide cleavage, EDANS fluorescence; 2,100 compounds, 1% hits; inhibition, % at 6.95 µM; shares compounds with ADAM10 inh; AID 743208;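 active means inhibition above about 20% chosen separately for each screening run, limit read from the data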;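 further: 0% = DMSO wells and 100% = marimastat wells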
ADAM17 counter: counter-screen for ADAM10 exosite inhibitors: inhibitors of human ADAM17; shares compounds with ADAM10 inh; ADAM17 QFRET peptide cleavage, EDANS fluorescence; inhibition, % at 6.95 µM; 2,100 compounds, 0.5% hits;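 active means mean triplicate inhibition above the solvent-only control wells' mean plus 3 SD, cut at about 12% in these data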;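 further: 0% = DMSO wells and 100% = marimastat wells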
An asterisk follows results filed as active; · = not tested or not shown.

SMILES	aDG glyco act	ADAM10 inh	MPTP inh	Lipid droplet	ADAM17 inh	V-ATPase pHluor	ADAM10 confirm	ADAM17 counter
COC(=O)c1c(-c2ccc(C)cc2)csc1NC(=O)Cc1ccc(OC)c(OC)c1	1	3	6	-25	1	2	·	·
Cc1cc(-c2nnc(SCC(=O)Nc3cccc4ccccc34)n2N)n[nH]1	·	-9	·	·	-3	·	·	·
O=C(CCCCCN1C(=O)C2C3C=CC(C3)C2C1=O)N1CCN(c2ncccn2)CC1 (stereo unspecified)	·	-24	·	·	-2	·	·	·
CCOC(=O)c1ccc(NC(=O)C2(c3ccc(Cl)cc3)CCCC2)cc1	1	1	-7	·	-7	-2	·	·
CC(Cc1cccs1)NC(=O)c1cccs1 (stereo unspecified)	0	-4	1	6	-2	5	·	·
O=C(CSc1nnc(-c2ccccn2)n1-c1ccccc1)Nc1ccccc1-c1ccccc1	·	-11	·	·	-2	·	·	·
O=S1(=O)c2ccc(N3CCCC3)cc2Oc2ccccc2CN1Cc1cn(Cc2ccc(Cl)cc2)nn1	·	1	·	·	2	·	·	·
O=C(COC(=O)c1c2c(nc3ccccc13)CCCC2)Nc1ccc2c(c1)OCO2	0	24*	-3	·	8	5	3	1
COc1ccc(-c2csc(NC3=NCCCCC3)n2)cc1	0	3	0	12	-1	2	·	·
COc1ccc(N(C)C(=O)c2oc(=O)c3ccccc3c2-c2ccc(C)cc2)c(OC)c1	0	22*	3	2	2	-13	2	1
CCOC(=O)Cc1csc(NC(=O)CSc2ncnc3c2cnn3-c2ccccc2Cl)n1	0	26*	0	·	8	-2	1	2
COC(=O)CN1C(=S)N(c2ccc(Cl)cc2)C(=O)C1CC(=O)Nc1ccc(Cl)cc1 (stereo unspecified)	0	22*	-16	-3	7	4	4	1
COc1ccc(S(=O)(=O)N(CC(=O)Nc2ccc(S(=O)(=O)N3CCOCC3)cc2)c2ccccc2)cc1	0	24*	6	-8	8	0	2	1
CC(C)C(=O)N1CCC(n2nccc2NC(=O)CCOc2ccccc2)CC1	0	-10	1	-2	-7	-3	·	·
c1ccc(CCc2ccncc2)cc1	0	-11	-1	-2	-1	-3	·	·
C=CCN(CC#CC(=C)C)Cc1ccccc1	·	-5	·	·	-3	·	·	·
COC(=O)C1=C(C)NC(C)=C(C(=O)OCC2CCCO2)C1c1ccc(Cl)c([N+](=O)[O-])c1 (stereo unspecified)	0	26*	-1	-30	4	-1	2	1
Cc1ccc2c(c1)nnn2C1CCN(S(=O)(=O)c2ccc(C(=O)N(C)C)cc2)CC1	0	3	2	0	6	-4	·	·
OC(c1cccc(Cl)c1)c1nc(-c2ccc(F)c(Cl)c2)cs1 (stereo unspecified)	0	9	3	·	7	·	·	·
C=CCN1CCc2cc(O)c(O)cc2C(c2ccccc2)C1 (stereo unspecified)	0	21*	-3	·	-2	5	-2	0
N#Cc1nc(COc2ccccc2F)oc1NCCc1ccccc1	0	22*	7	6	5	0	5	0
COC(=O)[C@]12C[C@H](CC(=O)NCc3ccccc3)C(=O)N(Cc3cccc4ccccc34)C1=C[C@H](C(C)C)O[C@@H]2C1CC1	·	23*	·	·	8	·	10	3
CC(CC(=O)O)CC(=O)Nc1cc([N+](=O)[O-])ccc1O (stereo unspecified)	-1	20*	-1	10	1	1	4	1
CCOC(=O)C(CCCOc1ccccc1)C(=O)OCC	0	-2	-5	-3	-3	2	·	·
O=C(NC(c1ccc(Cl)cc1)c1cc(Cl)c2cccnc2c1O)c1cccnc1 (stereo unspecified)	0	3	-1	8	-7	0	·	·
SMILES	aDG glyco act	ADAM10 inh	MPTP inh	Lipid droplet	ADAM17 inh	V-ATPase pHluor	ADAM10 confirm	ADAM17 counter
O=C(Nc1ccccc1C(F)(F)F)c1ccc(F)c(S(=O)(=O)N2CCOCC2)c1	0	22*	2	·	4	-4	3	0
CC(C)C[C@H](NC1(C(=O)NCCc2c[nH]c3ccccc23)CCOCC1)C(=O)NCCCc1ccccc1	·	-3	·	·	-3	·	·	·
O=C(OCc1cn(Cc2ccccc2)nn1)N1CCOCC1	·	1	·	·	-1	·	·	·
CNCC(=O)N1CCN(c2ncc(C(F)(F)F)cc2Cl)CC1	0	-2	0	-8	-1	2	·	·
CCN(c1ccccc1)S(=O)(=O)c1ccc(Cl)c(NC(=O)COC(=O)c2ccc(O)cc2)c1	0	20*	2	-6	2	3	3	0
O=C(Oc1cccc(NC(=O)c2ccco2)c1)c1cccc(S(=O)(=O)N2CCCCC2)c1	0	21*	3	·	5	2	7	1
CCOc1ccc(NC(=O)c2ccc(CN3CCc4ccccc4C3)cc2)cc1	0	20*	2	-5	8	-1	11	5
Cn1cc(C(=O)c2ccc(Cl)cc2Cl)cc1C(=O)N/N=C(\N)COc1ccc(Cl)cc1Cl	1	30*	3	5	20*	0	12	4
Cc1cccc(N=Nc2c(C)nn(-c3ccccc3)c2N)c1C	0	23*	3	16	6	1	7	3
CC(=O)CC[C@@H]1CC[C@]2(CCCN(C(=O)C3CCCC3)C2)O1	·	-5	·	·	-3	·	·	·
CCOC(=O)[C@@]12CCCC=C1N(CCc1ccc(Cl)cc1)C(=O)[C@H]2CC(=O)NCCc1ccccc1OC	·	14	·	·	8	·	·	·
Cc1ccccc1NC(=S)Nc1ccccc1	0	-11	0	8	-3	2	·	·
COC(=O)CN1C(=S)N(c2ccc(Cl)cc2)C(=O)C1CC(=O)Nc1ccc(F)cc1 (stereo unspecified)	0	34*	0	5	6	-2	0	0
Cc1ccc(NCC(=O)Nc2cccc(S(=O)(=O)N(C)C)c2)cc1S(=O)(=O)N1CCCCCC1	1	24*	15	·	8	0	2	0
O=C(CSCc1ccccc1Cl)NN=C1CCCCCC1	0	20*	1	2	3	18	1	1
c1coc(-c2nnc3n2N=C(c2ccc4c(c2)OCO4)CS3)c1	·	-1	·	·	0	·	·	·
C/C(CC(=O)Nc1cc(Cl)ccc1Cl)=N\NC(=O)COc1cccc(C)c1	0	20*	0	-4	2	1	2	0
CCOC(=O)C1C(=O)C=C(c2ccc([N+](=O)[O-])cc2)CC1c1ccccc1 (stereo unspecified)	0	7	1	-31	0	-4	·	·

Screens (PubChem)
